Experimental data published in ChEMBL document CHEMBL2434922, “Microwave assisted synthesis of dihydrobenzo[4,5]imidazo[1,2-a]pyrimidin-4-ones; synthesis, in vitro antimicrobial and anticancer activities of novel coumarin substituted dihydrobenzo[4,5]imidazo[1,2-a]pyrimidin-4-ones” (2013).
In brackets after ≈: the same amount, converted by molar mass.

Assays:
Format in all cases: functional
[1] = tested on: Aspergillus fumigatus; assay: Antifungal activity against Aspergillus fumigatus assessed as growth inhibition after 48 to 72 hrs by broth microdilution method
[2] = tested on: Klebsiella pneumoniae; assay: Antibacterial activity against Klebsiella pneumoniae assessed as growth inhibition after 18 hrs by broth microdilution method
[3] = tested on: Candida albicans; assay: Antifungal activity against Candida albicans assessed as growth inhibition after 48 to 72 hrs by broth microdilution method
[4] = tested on: Penicillium chrysogenum; assay: Antifungal activity against Penicillium chrysogenum assessed as growth inhibition after 48 to 72 hrs by broth microdilution method
[5] = Cytotoxicity against mouse Daltons ascitic lymphoma cells assessed as dead cells at 100 ug/ml after 3 hrs by trypan blue exclusion assay relative to control
How it was run: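 DAL cells (0.2 mL, 10⁶ cells/mL) mixed with ice-cold PBS pH 7.4 and compound (100 µg/mL), held at 37 °C under 5% CO₂ for 3 h. Aliquot then stained with 0.4% trypan blue in normal saline for 5–15 min at room temperature. Live and dead cells counted in a Neubauer chamber; % dead = dead/(dead+live) × 100.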

[6] = tested on: Aspergillus niger; assay: Antifungal activity against Aspergillus niger assessed as growth inhibition after 48 to 72 hrs by broth microdilution method
[7] = tested on: Fusarium oxysporum; assay: Antifungal activity against Fusarium oxysporum assessed as growth inhibition after 48 to 72 hrs by broth microdilution method
[8] = tested on: Staphylococcus aureus; assay: Antibacterial activity against Staphylococcus aureus assessed as growth inhibition after 18 hrs by broth microdilution method
[9] = tested on: Aspergillus flavus; assay: Antifungal activity against Aspergillus flavus assessed as growth inhibition after 48 to 72 hrs by broth microdilution method
[10] = tested on: Enterococcus faecalis; assay: Antibacterial activity against Enterococcus faecalis assessed as growth inhibition after 18 hrs by broth microdilution method
[11] = tested on: Escherichia coli; assay: Antibacterial activity against Escherichia coli assessed as growth inhibition after 18 hrs by broth microdilution method
[12] = tested on: Pseudomonas aeruginosa; assay: Antibacterial activity against Pseudomonas aeruginosa assessed as growth inhibition after 18 hrs by broth microdilution method
[13] = tested on: Streptococcus mutans; assay: Antibacterial activity against Streptococcus mutans assessed as growth inhibition after 18 hrs by broth microdilution method

Structure (SMILES) | MIC [1] | MIC [2] | MIC [3] | MIC [4] | mortality at 100 µg/mL [5] | MIC [6] | MIC [7] | MIC [8] | MIC [9] | MIC [10] | MIC [11] | MIC [12] | MIC [13]
COc1ccc2oc(=O)cc(Cn3c4ccccc4n4c(=O)cc(C(F)(F)F)nc34)c2c1 | 6.25 µg/mL (≈ 14.2 µM) | 100 µg/mL (≈ 227 µM) | 50 µg/mL (≈ 113 µM) | 0.4 µg/mL (≈ 0.906 µM) | 58% | 25 µg/mL (≈ 56.6 µM) | 0.2 µg/mL (≈ 0.453 µM) | 100 µg/mL (≈ 227 µM) | 3.12 µg/mL (≈ 7.07 µM) | 0.4 µg/mL (≈ 0.906 µM) | 100 µg/mL (≈ 227 µM) | > 100 µg/mL | 12.5 µg/mL (≈ 28.3 µM)
COc1ccc(-c2cc(=O)n3c(n2)[nH]c2ccccc23)cc1 | 1.6 µg/mL (≈ 5.49 µM) | 100 µg/mL (≈ 343 µM) | 6.25 µg/mL (≈ 21.5 µM) | 0.4 µg/mL (≈ 1.37 µM) | 64% | 25 µg/mL (≈ 85.8 µM) | 0.2 µg/mL (≈ 0.687 µM) | 100 µg/mL (≈ 343 µM) | 0.8 µg/mL (≈ 2.75 µM) | 0.2 µg/mL (≈ 0.687 µM) | 100 µg/mL (≈ 343 µM) | 100 µg/mL (≈ 343 µM) | 100 µg/mL (≈ 343 µM)
O=c1cc(-c2ccc(F)cc2)nc2[nH]c3ccccc3n12 | 0.2 µg/mL (≈ 0.716 µM) | 100 µg/mL (≈ 358 µM) | 1.6 µg/mL (≈ 5.73 µM) | 0.4 µg/mL (≈ 1.43 µM) | 83% | 1.6 µg/mL (≈ 5.73 µM) | 0.4 µg/mL (≈ 1.43 µM) | 100 µg/mL (≈ 358 µM) | 0.2 µg/mL (≈ 0.716 µM) | 0.2 µg/mL (≈ 0.716 µM) | 100 µg/mL (≈ 358 µM) | 100 µg/mL (≈ 358 µM) | 12.5 µg/mL (≈ 44.8 µM)
O=c1cc(-c2cccc(Cl)c2)nc2[nH]c3ccccc3n12 | 0.2 µg/mL (≈ 0.676 µM) | 100 µg/mL (≈ 338 µM) | 1.6 µg/mL (≈ 5.41 µM) | 0.4 µg/mL (≈ 1.35 µM) | 71% | 25 µg/mL (≈ 84.5 µM) | 0.2 µg/mL (≈ 0.676 µM) | 100 µg/mL (≈ 338 µM) | 0.2 µg/mL (≈ 0.676 µM) | 0.2 µg/mL (≈ 0.676 µM) | 100 µg/mL (≈ 338 µM) | 100 µg/mL (≈ 338 µM) | 25 µg/mL (≈ 84.5 µM)
O=c1cc(C(F)(F)F)nc2[nH]c3ccccc3n12 | 0.8 µg/mL (≈ 3.16 µM) | 100 µg/mL (≈ 395 µM) | 1.6 µg/mL (≈ 6.32 µM) | 0.4 µg/mL (≈ 1.58 µM) | 80% | 6.25 µg/mL (≈ 24.7 µM) | 0.2 µg/mL (≈ 0.79 µM) | 100 µg/mL (≈ 395 µM) | 0.8 µg/mL (≈ 3.16 µM) | 0.2 µg/mL (≈ 0.79 µM) | 100 µg/mL (≈ 395 µM) | 100 µg/mL (≈ 395 µM) | 50 µg/mL (≈ 197 µM)
O=c1cc(-c2cccc(F)c2)nc2[nH]c3ccccc3n12 | 0.8 µg/mL (≈ 2.86 µM) | 100 µg/mL (≈ 358 µM) | 1.6 µg/mL (≈ 5.73 µM) | 0.2 µg/mL (≈ 0.716 µM) | 54% | 12.5 µg/mL (≈ 44.8 µM) | 0.4 µg/mL (≈ 1.43 µM) | 100 µg/mL (≈ 358 µM) | 0.8 µg/mL (≈ 2.86 µM) | 0.2 µg/mL (≈ 0.716 µM) | 100 µg/mL (≈ 358 µM) | 25 µg/mL (≈ 89.5 µM) | 12.5 µg/mL (≈ 44.8 µM)
O=c1cc(-c2ccc(C(F)(F)F)cc2)nc2[nH]c3ccccc3n12 | 1.6 µg/mL (≈ 4.86 µM) | > 100 µg/mL | 6.25 µg/mL (≈ 19 µM) | 0.2 µg/mL (≈ 0.607 µM) | 79% | 100 µg/mL (≈ 304 µM) | 0.2 µg/mL (≈ 0.607 µM) | > 100 µg/mL | 1.6 µg/mL (≈ 4.86 µM) | 0.2 µg/mL (≈ 0.607 µM) | > 100 µg/mL | > 100 µg/mL | > 100 µg/mL
O=C(O)c1cn(C2CC2)c2cc(N3CCNCC3)c(F)cc2c1=O [CIPROFLOXACIN] | – | 1 µg/mL (≈ 3.02 µM) | – | – | – | – | – | 2 µg/mL (≈ 6.04 µM) | – | 2 µg/mL (≈ 6.04 µM) | – | – | 2 µg/mL (≈ 6.04 µM)
OC(Cn1cncn1)(Cn1cncn1)c1ccc(F)cc1F [FLUCONAZOLE] | 8 µg/mL (≈ 26.1 µM) | – | 16 µg/mL (≈ 52.2 µM) | 8 µg/mL (≈ 26.1 µM) | – | 8 µg/mL (≈ 26.1 µM) | 8 µg/mL (≈ 26.1 µM) | – | 8 µg/mL (≈ 26.1 µM) | – | – | – | –
O=c1[nH]cc(F)c(=O)[nH]1 [FLUOROURACIL] | – | – | – | – | 88% | – | – | – | – | – | – | – | –
